Experimental findings from publication PMC10739243 (ACS Bio & Med Chem Au, 2023) are described below.

Series [1] deals with L929 cells. The series can be described thus: Cellular uptake mechanism by FACS. In kind it is cell-based.
Series [2] concerns plasmid DNA (pDNA, 4.7 kb). In kind it is binding.
Series [3] is described as follows: Polyplex stability against NaCl, agarose gel retardation. The conditions noted are these: pDNA condensed with 25 μM peptide, NaCl treatment. In kind it is physicochemical.
Another series deals with ctDNA. The series can be described thus: Hoechst. In kind it is binding. The conditions noted are these: Hoechst-bound ctDNA titrated with peptide, fluorescence at 460 nm.
The next series concerns pDNA. As to the kind of experiment: DLS and ζ-potential of peptide/pDNA polyplex. In kind it is physicochemical. The essentials: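 Plasmid was pEGFP-C2 (4.7 kb), isolated from E. coli DH5α, with purity checked by A260/A280. It was mixed with peptide (0–25 μM) in Tris-HCl (10 mM, pH 7.4). Hydrodynamic size was measured by dynamic light scattering in a 1 cm quartz cuvette, alongside ζ-potential.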

Series [4] relates to L929 cells. As to the kind of experiment: Cellular uptake of CF-labeled peptides by FACS. It counts as cell-based. The conditions noted are these: 10 μM CF-labeled peptide, 6 h incubation. The essentials: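 L929 cells grown in DMEM with 10% FBS and 1% penicillin-streptomycin, seeded at 50×10^4 cells/well, and cultured 24 h. Treated 6 h with 10 μM carboxyfluorescein-labelled peptide. Washed with PBS (10 mM, pH 7.4), detached with 0.25% trypsin, pellet washed three times with PBS, then analysed by flow cytometry.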
For orientation: A flow cytometer gives signals particle by particle.

Residues, ends and D or L forms follow the SMILES beside them.

For `C[C@H](N)C(=O)N[C@@H](C)C(=O)N[C@@H](CCCCN)C(=O)N[C@@H](CCCCN)C(=O)N[C@@H](C)C(=O)N[C@@H](C)C(=O)N[C@@H](C)C(=O)N[C@@H](CCCCN)C(=O)N[C@@H](CCCCN)C(=O)N[C@@H](C)C(=O)N[C@@H](C)C(=O)N[C@@H](C)C(=O)N[C@@H](CCCCN)C(=O)N[C@@H](CCCCN)C(=O)N[C@@H](C)C(=O)N[C@@H](C)C(=O)N[C@@H](C)C(=O)N[C@@H](CCCCN)C(=O)N[C@@H](CCCCN)C(=O)N[C@@H](C)C(N)=O` [Ku-A4] (H-AAKKAAAKKAAAKKAAAKKA-NH2; N-terminus assumed), the “inhibition of cellular uptake by macropinocytosis inhibitor amiloride” value in the series on L929 cells [1] is listed as 48%. For the same compound, the “reduction of peptide uptake by energy depletion with NaN3” value with L929 cells [1] (0.1% NaN3 pre-incubated 1 h before peptide) is on record as 38%. The “cellular uptake at 4 °C (reduced to)” value in the series with L929 cells [1] (1 h pre-incubation at 4 °C then peptide 6 h at 4 °C) is 18%. In addition, the “peptide concentration for complete condensation of DNA (gel)” value in series [2] was determined as 3 µM. Besides, the “NaCl concentration at which polyplex starts disassembling” value in series [3] is recorded as 250 mM. Besides, the “peptide concentration for complete Hoechst displacement” value in the series with ctDNA came out at 10 µM. The “size of polyplex at higher peptide concentrations” value with pDNA (DLS, pDNA in Tris-HCl 10 mM pH 7.4, higher peptide concentrations (up to 25 μM)) stood at 140 nm. Moreover, the “ζ-potential of polyplex at 25 μM peptide” value in the series on pDNA (DNA 200 ng/mL, 25 μM peptide) is recorded as “+16.4 mV”. Moreover, the “cell penetration efficacy (cellular uptake, FACS)” value in the series with L929 cells [4] was “superior cell penetration ability”.
